From ChEMBL document CHEMBL1136760 (J Med Chem, 2003)

What was measured:
[1] = molecular target: Sodium-dependent serotonin transporter (Rattus norvegicus, UniProt P31652); assay: Inhibition of [3H]citalopram binding to Serotonin transporter (5-HTT) in rat cortical tissue.
In short: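 Rat cortical P2 fraction homogenized in 16 volumes of ice-cold 25 mM sodium phosphate, pH 7.7. [3H]citalopram at 2 nM final; 1 µM clomipramine defines nonspecific binding. Usually seven drug concentrations, triplicates, organic solvent ≤0.3 vol %. Incubated 3 h at 0 °C, then filtered on PEI-soaked glass fibre and counted. IC50 and Hill coefficients from dose-response curves.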

[2] = molecular target: Monoamine transporters; serotonin & dopamine (Rattus norvegicus) (UniProt P31652+P23977); assay: Selectivity ratio for DAT binding compared to 5-HTT binding.; format: protein assay
[3] = molecular target: T1, Sodium-dependent dopamine transporter (Rattus norvegicus, UniProt P23977); assay: Inhibition of [3H]WIN-35428 binding to the cocaine binding site on the dopamine transporter (DAT) in synaptosomal membrane preparations from rat striatal tissue.; format: cell membranes, Striatum
[4] = molecular target: T1, Sodium-dependent dopamine transporter; assay: Inhibition of [3H]DA uptake at DAT in rat striatal synaptosomes.
[5] = molecular target: Sodium-dependent serotonin transporter (Rattus norvegicus) (UniProt P31652); assay: Inhibition of [3H]citalopram binding to Serotonin transporter (5-HTT) in rat cortical tissue […]; settings: 10 uM
In short: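 Rat cortical P2 membranes in 25 mM sodium phosphate, pH 7.7; 1 µM clomipramine defines nonspecific binding. Incubated 3 h at 0 °C, then rapid filtration on PEI-presoaked filters and radioactivity counting.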

Sequence of Sodium-dependent serotonin transporter (Rattus norvegicus) (P31652 whole entry): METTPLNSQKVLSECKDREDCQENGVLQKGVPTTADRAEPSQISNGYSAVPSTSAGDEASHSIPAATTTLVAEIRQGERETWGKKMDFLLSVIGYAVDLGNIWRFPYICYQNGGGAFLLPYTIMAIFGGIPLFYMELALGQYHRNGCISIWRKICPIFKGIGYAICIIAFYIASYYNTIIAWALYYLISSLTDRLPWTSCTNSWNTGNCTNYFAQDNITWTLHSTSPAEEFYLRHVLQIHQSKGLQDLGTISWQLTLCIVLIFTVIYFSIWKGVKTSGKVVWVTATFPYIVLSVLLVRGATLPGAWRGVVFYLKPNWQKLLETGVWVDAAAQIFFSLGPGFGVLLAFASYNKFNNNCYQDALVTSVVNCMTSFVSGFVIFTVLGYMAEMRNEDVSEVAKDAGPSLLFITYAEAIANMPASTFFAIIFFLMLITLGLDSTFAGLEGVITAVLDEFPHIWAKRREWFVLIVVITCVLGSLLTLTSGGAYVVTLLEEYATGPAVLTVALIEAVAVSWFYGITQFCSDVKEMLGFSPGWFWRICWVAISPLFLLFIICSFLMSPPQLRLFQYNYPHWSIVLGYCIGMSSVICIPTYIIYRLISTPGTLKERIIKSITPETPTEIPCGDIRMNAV
Sequence of Sodium-dependent serotonin transporter (P31652 whole entry): as above
T1 sequence (P23977 whole entry): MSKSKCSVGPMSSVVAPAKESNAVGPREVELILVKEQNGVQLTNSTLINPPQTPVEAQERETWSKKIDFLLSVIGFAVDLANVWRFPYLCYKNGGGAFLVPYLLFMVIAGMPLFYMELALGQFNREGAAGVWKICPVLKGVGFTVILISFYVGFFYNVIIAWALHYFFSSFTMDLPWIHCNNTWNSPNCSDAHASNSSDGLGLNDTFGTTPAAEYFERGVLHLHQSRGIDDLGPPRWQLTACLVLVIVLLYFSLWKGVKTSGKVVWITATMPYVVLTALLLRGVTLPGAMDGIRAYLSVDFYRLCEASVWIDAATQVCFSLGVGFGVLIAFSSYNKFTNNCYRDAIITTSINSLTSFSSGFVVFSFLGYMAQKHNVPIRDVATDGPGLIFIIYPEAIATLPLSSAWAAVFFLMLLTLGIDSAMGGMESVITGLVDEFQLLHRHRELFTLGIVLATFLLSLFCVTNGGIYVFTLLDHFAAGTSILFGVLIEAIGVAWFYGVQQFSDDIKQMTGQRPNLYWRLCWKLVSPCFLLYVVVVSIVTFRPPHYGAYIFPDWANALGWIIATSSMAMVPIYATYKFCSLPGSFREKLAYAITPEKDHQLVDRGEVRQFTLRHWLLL
Sequence of Monoamine transporters; serotonin & dopamine (Rattus norvegicus) (P23977 whole entry, looked up): as the sequence (P23977 whole entry) above
Sequence of Monoamine transporters; serotonin & dopamine (Rattus norvegicus) (P31652 whole entry, looked up): as the sequence (P31652 whole entry) above

Compound | IC50 [1] | Selectivity ratio [2] | IC50 [3] | IC50 [4] | inhibition [5]
OC1C2CCC1CN(Cc1ccccc1)C2 (stereo unspecified) | > 10000 nM | > 0.45 | 22100 nM | 45000 nM | 23.8%
c1ccc(CN2CC3CCC(C2)C3OC(c2ccccc2)c2ccccc2)cc1 (stereo in doubt; 17b) [listing 1 of 2 here] | > 10000 nM | – | 536 nM | 1980 nM | –
BrC1C2CCC1CN(Cc1ccccc1)C2 (stereo unspecified) | > 10000 nM | > 2.2 | – | 8640 nM | 30.4%
c1ccc(CN2CC3CCC(C2)C3OC(c2ccccc2)c2ccccc2)cc1 (stereo in doubt; 17a) [listing 1 of 2 here] | 10000 nM | – | 363 nM | 735 nM | –
c1ccc(CN2CC3CCC(C2)C3OC(c2ccccc2)c2ccccc2)cc1 (stereo in doubt; 17b) [listing 2 of 2 here] | – | > 18 | – | – | 29.8%
CN1CC2CCC(C1)C2(O)c1ccccc1 (stereo unspecified) | > 10000 nM | > 1 | 10100 nM | 9770 nM | 27.8%
OC1(c2ccccc2)C2CCC1CN(Cc1ccccc1)C2 (stereo unspecified) | 3060 nM | 0.17 | 17500 nM | 27100 nM | –
OC1(c2ccccc2)C2CCC1CNC2 (stereo unspecified) | – | – | – | 8480 nM | 46.2%
c1ccc(C2C3CCC2CNC3)cc1 (stereo unspecified) | 4000 nM | 16 | 258 nM | 893 nM | –
c1ccc(CN2CC3CCC(C2)C3c2ccccc2)cc1 (stereo in doubt; 14) [3-BENZYL-8-PHENYL-3-AZA-BICYCLO[3.2.1]OCTANE (STEREOISOMERIC MIX)] | 3880 nM | – | 785 nM | 4450 nM | –
OC1(c2ccc(Cl)cc2)C2CCC1CN(Cc1ccccc1)C2 (stereo unspecified) | 997 nM | 0.66 | 1510 nM | 2630 nM | –
Clc1ccc(C2C3CCC2CN(Cc2ccccc2)C3)cc1 (stereo unspecified) | 402 nM | 4.2 | 95.5 nM | 601 nM | –
c1ccc(CN2CC3CCC(C2)C3OC(c2ccccc2)c2ccccc2)cc1 (stereo in doubt; 17a) [listing 2 of 2 here] | – | 27 | – | – | 61%
Clc1ccc(C2C3CCC2CNC3)cc1 (stereo unspecified) | 363 nM | 4.4 | 81.5 nM | 478 nM | –
c1ccc(CN2CC3CCC(C2)C3c2ccccc2)cc1 (stereo in doubt; 8a) | – | 14.8 | – | – | –
c1ccc(CN2CC3CCC(C2)C3c2ccccc2)cc1 (stereo in doubt; 8a) [3-BENZYL-8-PHENYL-3-AZA-BICYCLO[3.2.1]OCTANE (STEREOISOMERIC MIX)] | 3460 nM | – | 234 nM | 309 nM | –
CN1CC2CCC(C1)C2c1ccccc1 (stereo unspecified) | 1850 nM | 5.1 | 360 nM | 1040 nM | –
c1ccc(CN2CC3CCC(C3)C2)cc1 | > 10000 nM | > 0.41 | 24300 nM | 35700 nM | 24.4%
CN1CC2CCC(C1)C2c1ccc(Cl)cc1 (stereo unspecified) | 220 nM | 0.81 | – | 926 nM | –
c1ccc(CN2CC3CCC(C2)C3c2ccccc2)cc1 (stereo in doubt; 14) | – | 4.9 | – | – | –
